Measurements collected from several papers.
Lines come from different studies, so protocols differ. Values after ≈ are worked out from the molar mass of the structure shown.
Organism: Candida albicans
Effect on: microbial growth

N#Cc1c(-c2ccc(OCc3ccccc3)cc2)c(C(N)=O)c(N)n(N)c1=O  inhibition zone (well diffusion; ATCC10231; 500 µg/mL): 10 mm
O=C(C=Cc1ccc(O)c(O)c1)Oc1ccccc1  MIC (broth dilution; SC5314): 32 µg/mL (≈ 125 µM)
Cc1nn(-c2ccccc2)c2c1C(c1ccco1)N(C(=O)c1ccncc1)N2 (centres unmarked)  MIC (MTCC183): > 100 µg/mL
CN(C)c1ccc(-c2c(C(N)=S)c(N)n(N)c(=O)c2C#N)cc1  inhibition zone (well diffusion; ATCC10231; 500 µg/mL): 17 mm
O=C(C=Cc1ccc(O)c(O)c1)OCc1ccccc1  MIC (broth dilution; SC5314): 64 µg/mL (≈ 237 µM)
C[C@@H]1[C@H](O)[C@@H](C)/C=C/C=C/C=C/C=C/C=C/C=C/C=C/[C@H](O[C@@H]2O[C@H](C)[C@@H](O)[C@H](N)[C@@H]2O)C[C@@H]2O[C@](O)(C[C@@H](O)C[C@@H](O)[C@H](O)CC[C@@H](O)C[C@@H](O)CC(=O)O[C@H]1C)C[C@H](O)[C@H]2C(=O)O  MIC (broth dilution; ATCC60193; 24 h): 2 µg/mL (≈ 2.16 µM)
CC(C)=CCCC(C)=CC1c2c(C)nn(-c3ccccc3)c2NN1C(=O)c1ccncc1 (centres unmarked)  MIC (MTCC183): 32 µg/mL (≈ 74.8 µM)
Cc1ccccc1NC(=O)C=Cc1ccc(O)c(O)c1  MIC (broth dilution; SC5314): 32 µg/mL (≈ 119 µM)
Cc1nn(-c2ccccc2)c2c1C(c1cncs1)N(C(=O)c1ccncc1)N2 (centres unmarked)  MIC (MTCC183): > 100 µg/mL
Cc1c(C(N)=O)c(N)n(N)c(=O)c1C#N  inhibition zone (well diffusion; ATCC10231; 500 µg/mL): 12 mm
O=C1C(Br)=C(Br)C(=O)c2ccccc21  MIC (broth dilution; ATCC60193; 24 h): 3.12 µg/mL (≈ 9.89 µM)
CN(C)c1ccc(-c2c(C(N)=O)c(N)n(N)c(=O)c2C#N)cc1  inhibition zone (well diffusion; ATCC10231; 500 µg/mL): 12 mm
COc1ccc(C2c3c(C)nn(-c4ccccc4)c3NN2C(=O)c2ccncc2)cc1 (centres unmarked)  MIC (MTCC183): 16 µg/mL (≈ 38.9 µM)
O=C(C=Cc1ccc(O)c(O)c1)Oc1cccc2cccnc12  MIC (broth dilution; SC5314): 16 µg/mL (≈ 52.1 µM)
N#Cc1c(-c2ccc(Cl)cc2Cl)c(C(N)=S)c(N)n(N)c1=O  inhibition zone (well diffusion; ATCC10231; 500 µg/mL): 13 mm
Nc1ccccc1OC(=O)C=Cc1ccc(O)c(O)c1  MIC (broth dilution; SC5314): 8 µg/mL (≈ 29.5 µM)
Clc1ccccc1C(c1ccccc1)(c1ccccc1)n1ccnc1  MIC (MTCC183): 0.5 µg/mL (≈ 1.45 µM)
